The text below walks through data of ChEMBL document CHEMBL2331548, “Identification of N-acyl 4-(3-pyridonyl)phenylalanine derivatives and their orally active prodrug esters as dual acting α4β1 and α4β7 receptor antagonists” (Bioorg Med Chem Lett, 2013).

Values after ≈ are worked out from the molar mass of the structure shown. Active and inactive are the calls of the source.

The subject of data set [1] is Cynomolgus monkey. Description: Antiinflammatory activity in cynomolgus monkey challenged with aerosolized Ascaris suum extract assessed as reduction in neutrophils influx into lungs at 10 and 30 mg/kg, po administered 2 hrs before antigen challenge measured 24 hrs after antigen challenge. Further details: dose 30 mg/kg. Type of data set: functional, organism-based. As to conditions: Macaca fascicularis. Summed up: (§1)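 Cynomolgus monkeys (atopic) dosed orally at 10 or 30 mg/kg, or vehicle, then challenged 2 h later with aerosolized Ascaris suum extract. Bronchiolar lavage fluid collected 24 h post-challenge and inflammatory cells counted by type (macrophages, neutrophils, eosinophils, lymphocytes, total) as cells ×10^4/mL.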

For data set [2], the system named is Liver microsomes. Description: Stability in human liver microsomes assessed as prodrug hydrolysis. Type of data set: ADME, Microsome. Summed up:
(§2)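 Ester prodrug incubated in liver microsomal preparations from mouse, rat, dog, monkey and human; percent of ester remaining followed at 0, 10, 30 and 90 min. A buffer-only incubation without microsomes served as control.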
(Liver microsomes are vesicles of endoplasmic reticulum, rich in cytochrome P450 enzymes.)

For data set [3], the system named is Macaca fascicularis. Description: Oral bioavailability in monkey at 30 mg/kg. The following applies: cynomolgus monkey, in vivo.
A short description of data set [4]: Solubility in simulated gastric fluid at pH 2.0. As to conditions: simulated gastric fluid, read-out: solubility. Type of data set: physicochemical.
The subject of data set [5] is Cynomolgus monkey. Description: Antiinflammatory activity in cynomolgus monkey challenged with aerosolized Ascaris suum extract assessed as reduction in eosinophils influx into lungs at 10 and 30 mg/kg, po administered 2 hrs before antigen challenge measured 24 hrs after antigen challenge. Type of data set: functional, organism-based. Also on record: dose 30 mg/kg. The following applies: Macaca fascicularis. The essentials:
as §1

Data set [6] deals with Canis familiaris. Description: Cmax in dog at 50 mg/kg, po. Type of data set: ADME, organism-based, Canis lupus familiaris. Also on record: dose 50 mg/kg, route oral. The following applies: in vivo. Summed up:
(§3)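 Ester prodrug given orally (rat and dog 50 mg/kg, monkey 30 mg/kg). Plasma exposure measured as the parent acid, reported as AUC and Cmax; bioavailability (F%) calculated for the acid.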

Data set [7] can be described thus: Oral bioavailability in rat. Type of data set: ADME, organism-based. As to conditions: in vivo.
The target of a further data set is hERG (KCNH2) (Homo sapiens, UniProt Q12809). Description: Inhibition of human ERG.
A short description of data set [8]: Solubility in simulated intestinal fluid at pH 7.5. Type of data set: physicochemical.
In data set [9] the test system is Cynomolgus monkey. Description: Antiinflammatory activity in cynomolgus monkey challenged with aerosolized Ascaris suum extract assessed as reduction in total leukocytes influx into lungs at 10 and 30 mg/kg, po administered 2 hrs before antigen challenge measured 24 hrs after antigen challenge. Type of data set: functional, organism-based. As to conditions: Macaca fascicularis. Also on record: dose 30 mg/kg. The essentials:
as §1

Data set [10] in a line: Oral bioavailability in dog at 50 mg/kg. The following applies: in vivo. Type of data set: ADME, organism-based, Canis lupus familiaris. Summed up: as §3
For data set [11], the system named is Cynomolgus monkey. Description: Antiinflammatory activity in cynomolgus monkey challenged with aerosolized Ascaris suum extract assessed as reduction in lymphocytes influx into lungs at 10 and 30 mg/kg, po administered 2 hrs before antigen challenge measured 24 hrs after antigen challenge. Type of data set: functional, organism-based. Also on record: dose 30 mg/kg. The following applies: Macaca fascicularis. The essentials: as §1

For data set [12], the system named is Liver microsomes. Description: Stability in rat liver microsomes assessed as prodrug hydrolysis. Type of data set: ADME, Microsome. Summed up:
as §2

Data set [13] concerns Liver. Description: Stability in mouse liver microsomes assessed as prodrug hydrolysis. Type of data set: ADME, Microsome. The essentials: as §2
The subject of data set [14] is Rattus norvegicus. Description: AUC in rat assessed as (2S)-2-(2,6-dichlorobenzamido)-3-(4-(2-hydroxy-1,6-dimethyl-4-(trifluoromethyl)-1,2-dihydropyridin-3-yl)phenyl)propanoic acid level at 50 mg/kg, po. Type of data set: ADME, organism-based, Plasma. Also on record: dose 50 mg/kg, route oral. As to conditions: in vivo. Summed up: as §3
Data set [15] in a line: Oral bioavailability in rat at 50 mg/kg. Type of data set: ADME, organism-based. The following applies: in vivo. Summed up:
as §3

Data set [16] has as its system Rattus norvegicus. Description: Cmax in rat at 50 mg/kg, po. Also on record: dose 50 mg/kg, route oral. Type of data set: ADME, organism-based. The following applies: in vivo. Summed up:
as §3

The test system of data set [17] is Canis familiaris. Description: AUC in dog assessed as (2S)-2-(2,6-dichlorobenzamido)-3-(4-(2-hydroxy-1,6-dimethyl-4-(trifluoromethyl)-1,2-dihydropyridin-3-yl)phenyl)propanoic acid level at 50 mg/kg, po. Type of data set: ADME, organism-based, Canis lupus familiaris, Plasma. Further details: dose 50 mg/kg, route oral. The following applies: in vivo. Summed up: as §3

A short description of data set [18]: Stability in simulated intestinal fluid at pH 7.5 assessed as half life. Type of data set: physicochemical.
The nature of data set [19]: Stability in monkey liver microsomes assessed as prodrug hydrolysis. As to conditions: rhesus monkey. Type of data set: ADME, Macaca mulatta, Microsome. Summed up: as §2
In a further data set the test system is Plasma. Description: Stability in dog plasma assessed as unchanged prodrug level on days 1 and 6. Type of data set: ADME, cell-free, Canis lupus familiaris. The essentials:
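Unchanged prodrug measured in dog plasma on days 1 and 6 of subchronic safety studies after dosing with the ester prodrug.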

Data set [20] has as its system Liver. Description: Stability in dog liver microsomes assessed as prodrug hydrolysis. Type of data set: ADME, Canis lupus familiaris, Microsome. The essentials:
as §2

Data set [21] can be described thus: Apparent permeability across human Caco2 cells. Type of data set: ADME, cell-based. The following applies: Caco-2. (In general: Caco-2 monolayers are a common model of the intestinal barrier.)
Data set [22] relates to Macaca fascicularis. Description: AUC in monkey assessed as (2S)-2-(2,6-dichlorobenzamido)-3-(4-(2-hydroxy-1,6-dimethyl-4-(trifluoromethyl)-1,2-dihydropyridin-3-yl)phenyl)propanoic acid level at 30 mg/kg, po. The following applies: cynomolgus monkey, in vivo.
Data set [23] in a line: Stability in plasma (unknown origin) assessed as unchanged prodrug level. Type of data set: ADME, cell-free.

hERG (KCNH2), sequence (Q12809 whole entry): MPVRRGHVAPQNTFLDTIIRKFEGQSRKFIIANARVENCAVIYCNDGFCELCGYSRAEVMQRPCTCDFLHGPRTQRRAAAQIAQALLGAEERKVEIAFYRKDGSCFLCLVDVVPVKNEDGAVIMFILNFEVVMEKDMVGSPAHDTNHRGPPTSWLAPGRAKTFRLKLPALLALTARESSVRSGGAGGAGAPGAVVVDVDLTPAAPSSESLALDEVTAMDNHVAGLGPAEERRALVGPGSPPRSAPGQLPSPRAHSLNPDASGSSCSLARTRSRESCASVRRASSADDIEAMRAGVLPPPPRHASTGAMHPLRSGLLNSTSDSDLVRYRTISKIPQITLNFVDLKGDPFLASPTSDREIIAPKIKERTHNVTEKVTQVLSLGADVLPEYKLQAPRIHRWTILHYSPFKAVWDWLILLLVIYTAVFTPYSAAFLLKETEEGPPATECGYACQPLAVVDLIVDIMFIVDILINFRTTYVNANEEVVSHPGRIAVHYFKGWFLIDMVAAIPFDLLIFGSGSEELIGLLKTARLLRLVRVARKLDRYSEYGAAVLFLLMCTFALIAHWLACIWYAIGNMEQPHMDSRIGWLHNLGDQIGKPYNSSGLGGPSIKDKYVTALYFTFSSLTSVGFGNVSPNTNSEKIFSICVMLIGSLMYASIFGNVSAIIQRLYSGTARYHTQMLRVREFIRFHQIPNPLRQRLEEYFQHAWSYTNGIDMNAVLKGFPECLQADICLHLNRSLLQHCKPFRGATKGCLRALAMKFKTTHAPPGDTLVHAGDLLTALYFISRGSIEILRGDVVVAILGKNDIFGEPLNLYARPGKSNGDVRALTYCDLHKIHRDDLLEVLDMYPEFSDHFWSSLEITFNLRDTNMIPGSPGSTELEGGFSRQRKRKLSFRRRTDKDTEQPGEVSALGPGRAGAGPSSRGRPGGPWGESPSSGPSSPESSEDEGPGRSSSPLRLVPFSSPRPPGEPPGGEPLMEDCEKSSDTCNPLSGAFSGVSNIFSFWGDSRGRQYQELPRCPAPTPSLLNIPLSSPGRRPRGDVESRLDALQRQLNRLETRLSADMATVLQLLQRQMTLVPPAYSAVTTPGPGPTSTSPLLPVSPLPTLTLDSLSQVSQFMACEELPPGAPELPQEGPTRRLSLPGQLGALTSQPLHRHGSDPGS

Usually bioavailability stands for dose-corrected exposure relative to a reference, in per cent. By solubility is commonly meant how much of the substance goes into solution per volume. Broadly, the Cmax is the peak of the concentration-time curve. As usually defined, the IC20 is the concentration at which the effect reaches the 20% level. One may read the AUC as concentration integrated over time. One may read the Papp as a coefficient for how fast a substance crosses the barrier. Take `Cc1cc(C(F)(F)F)c(-c2ccc(C[C@H](NC(=O)c3c(Cl)cccc3Cl)C(=O)OCCCN3CCOCC3)cc2)c(=O)n1C`: the outcome with Cynomolgus monkey [1], in the data set with Cynomolgus monkey [5], in the data set on Cynomolgus monkey [9] and with Cynomolgus monkey [11] was Active. Also, the Stability entry was “Stable” in the data set on Liver microsomes [2]; “Unstable” in the data set with Liver microsomes [12]; “Unstable” with Liver [13]; “Stable” in data set [18] (simulated gi fluid); “Unstable” in data set [19]; 10% in the data set with Plasma. For the same compound, in the data set on Liver [20], the Stability entry is reported as “Stable”. Moreover, the bioavailability in the data set with Macaca fascicularis [3] is 46%; in data set [7] it was 11%; in data set [10] it was 13%; in [15], 11%. In addition, the values for the solubility in data set [4] and in data set [8] were 3900 µg/mL (≈ 5960 µM) and 330 µg/mL (≈ 504 µM), respectively. In addition, the figures for the Cmax with Canis familiaris [6] and with Rattus norvegicus [16] were 2400 ng/mL and 2500 ng/mL, respectively. Also, on hERG (KCNH2), the IC20 came out at 2.9 µM. The AUC was found to be 6100 ng·h/mL in the data set with Rattus norvegicus [14], 6420 ng·h/mL in the data set with Canis familiaris [17] and 30150 ng·h/mL in the data set with Macaca fascicularis [22]. Besides, in [21], the Papp was 16.5 ×10⁻⁶ cm/s.

The term half-life denotes the time needed for the level to fall by half in the phase considered. Regarding `Cc1cc(C(F)(F)F)c(-c2ccc(C[C@H](NC(=O)c3c(Cl)cccc3Cl)C(=O)OCCN3CCOCC3)cc2)c(=O)n1C`, the solubility was over 13000 µg/mL in data set [4] and 200 µg/mL (≈ 312 µM) in data set [8]. In data set [7], this compound had a bioavailability of 15%. Besides, at hERG (KCNH2), the IC20 was 11 µM. Besides, the Stability entry in data set [23] is “Stable”. Also, the half-life in data set [18] (simulated intestinal fluid) is 4 h. For the same compound, in [21], the Papp stood at 16.2 ×10⁻⁶ cm/s.
